Experimental data published in ChEMBL document CHEMBL1123227, “Tricyclic epines. Novel (E)- and (Z)-11H-dibenz[b,e]azepines as potential central nervous system agents. Variation of the basic side chain” (1986).

Columns and labels:
Format in all cases: functional
Oryctolagus cuniculus = species: Oryctolagus cuniculus; test: Compound was tested for the muscle-relaxing activity in rabbits
Outline: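 Muscle electrical activity during contraction was recorded and pulses were counted. A 5 s extension was repeated every 1 min. Once pulse counts were constant (control value), the substance was given iv, and post-dose pulses were related to that value. Four to six animals were used per dose. ED50 was the dose halving muscle activity from the initial value.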

Rattus norvegicus [1] = species: Rattus norvegicus; test: Compound was tested or the anti-tryptamine activity in rats
Outline: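 Rats were challenged with tryptamine hydrochloride (16 mg/kg iv), with test substances given ip 30 min beforehand. Activity was scored as absence of clonic front paw movements over a 5 min observation after tryptamine. ED50 was the dose preventing the symptom in half the animals, determined by Probit analysis.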

Rattus norvegicus [2] = species: Rattus norvegicus; test: Compound was tested or the anti-tryptamine activity in rats relative with respect to clozapine.
Outline: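 Rats dosed ip 30 min before tryptamine hydrochloride 16 mg/kg iv. Effect means front paw clonic movements absent over 5 min observation after tryptamine. ED50 is the dose preventing the symptom in half the animals (Probit analysis); relative activity referenced to clozapine.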

Mus musculus [3] = species: Mus musculus; test: Anticholinergic activity in mice.
Outline: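 Groups of 10 female NMRI mice received a lethal dose of physostigmine (0.825 mg/kg sc). Test substances were given orally 30 min before the physostigmine.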

Mus musculus [4] = species: Mus musculus; test: Sedative activity relative with respect to clozapine.
Mus musculus [5] = species: Mus musculus; test: Anticholinergic activity relative with respect to clozapine.
Mus musculus [6] = species: Mus musculus; test: Sedative activity in mice
Rattus norvegicus [7] = species: Rattus norvegicus; test: Compound was tested for the apomorphine antagonistic activity in rats expressed as relative activity
Outline: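 Female Sprague–Dawley rats, groups of four to six. Oral dosing 90 min before apomorphine 1.5 mg/kg sc. Jaw movements recorded via implanted electrodes (mandibulogram).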

Row | SMILES | ED50 (Oryctolagus cuniculus) [mg/kg] | ED50 (Rattus norvegicus [1]) [mg/kg] | Relative activity (Rattus norvegicus [2]) | ED50 (Mus musculus [3]) [mg/kg] | Relative activity (Mus musculus [4]) | Relative activity (Mus musculus [5]) | ED50 (Mus musculus [6]) [mg/kg] | Relative activity (Rattus norvegicus [7])
1 | CN1CCN(C2=Nc3ccccc3C(=CC#N)c3ccccc32)CC1 | 0.059 | 30 | 0.17 | – | – | – | – | –
2 | C[N+]1([O-])CCN(C2=Nc3ccccc3C(=CC#N)c3ccccc32)CC1 | – | – | – | 15.9 | 0.33 | 0.89 | – | –
3 | CCN1CCN(C2=Nc3ccccc3C(=CC#N)c3ccccc32)CC1 | ~0.32 | 6.6 | 0.76 | – | – | – | – | –
4 | Cc1ccc2c(c1)N=C(N1CCN(C)CC1)c1ccccc1C2=CC#N | 0.028 | 6 | 0.83 | – | 5.9 | 0.45 | 0.8 | –
5 | CCN1CCCC1CNC1=Nc2ccccc2/C(=C/C#N)c2ccccc21 (configuration not stated) | – | – | – | > 100 | 0.28 | <0.14 | 17.2 | –
6 | N#C/C=C1/c2ccccc2N=C(NCCN)c2ccccc21 | – | – | – | > 100 | <0.04 | <0.14 | > 100 | –
7 | Cc1ccc2c(c1)/C(=C/C#N)c1ccccc1C(N1CCN(C)CC1)=N2 | ~0.1 | ~21 | 0.23 | – | – | – | – | –
8 | CN1CCN(C2=Nc3ccccc3/C(=C/C#N)c3ccccc32)CC1 | 0.046 | 79 | 0.06 | – | – | 0.81 | – | –
9 | N#C/C=C1/c2ccccc2N=C(N2CCN(CCO)CC2)c2ccccc21 | – | – | – | ~68.1 | 0.32 | 0.21 | 14.6 | –
10 | CN1CCC(OC2=Nc3ccccc3/C(=C/C#N)c3ccccc32)CC1 | – | – | – | > 21.5 | <0.22 | <0.66 | > 21.5 | –
11 | N#C/C=C1/c2ccccc2N=C(N2CCOC(CO)C2)c2ccccc21 (configuration not stated) | – | – | – | ~46.4 | <0.1 | 0.3 | > 46.4 | –
12 | N#C/C=C1/c2ccccc2N=C(N2CCNCC2)c2ccccc21 | – | – | – | 21.3 | 0.15 | 0.66 | 30.6 | –
13 | N#C/C=C1/c2ccccc2N=C(NCCN2CCOCC2)c2ccccc21 | – | – | – | > 100 | 0.58 | <0.14 | 8.12 | –
14 | CN(C)CCN(C)C1=Nc2ccccc2/C(=C/C#N)c2ccccc21 | – | – | – | ~31.6 | 0.32 | 0.45 | ~14.7 | –
15 | CN1CCCCC1COC1=Nc2ccccc2/C(=C/C#N)c2ccccc21 (configuration not stated) | – | – | – | ~68.1 | 0.11 | 0.21 | 43.6 | –
16 | N#C/C=C1/c2ccccc2N=C(N2CCOCC2)c2ccccc21 | – | – | – | > 100 | < 0.04 | <0.14 | > 100 | –
17 | CN1CCN(C2=Nc3ccc(Cl)cc3/C(=C/C#N)c3ccccc32)CC1 | – | – | – | 16.1 | 0.19 | 0.88 | 25.6 | –
18 | N#C/C=C1/c2ccccc2N=C(N2CCC(O)CC2)c2ccccc21 | – | – | – | > 100 | <0.1 | <0.14 | > 46.4 | –
19 | Cc1ccc2c(c1)N=C(N1CC[N+](C)([O-])CC1)c1ccccc1/C2=C/C#N | – | – | – | 31 | 1.78 | 0.45 | 2.66 | –
20 | C[N+]1([O-])CCN(C2=Nc3ccccc3/C(=C/C#N)c3ccccc32)CC1 | – | – | – | ~100 | 0.26 | 0.14 | – | –
21 | Cc1ccc2c(c1)N=C(N1CCN(CCN3CCOC3=O)CC1)c1ccccc1/C2=C\C#N | – | – | – | > 46.4 | 0.5 | <0.3 | 9.56 | –
22 | CC1CCN(C2=Nc3ccccc3/C(=C/C#N)c3ccccc32)CC1 | – | – | – | > 46.4 | 0.07 | <0.3 | ~68.1 | –
23 | CC1CN(C2=Nc3ccccc3/C(=C/C#N)c3ccccc32)CCN1C (configuration not stated) | – | – | – | 7.68 | 0.59 | 1.84 | 8.08 | –
24 | CN1CCCN(C2=Nc3ccccc3/C(=C/C#N)c3ccccc32)CC1 | – | – | – | 5.49 | <0.22 | 2.57 | > 21.5 | –

Row | SMILES | ED50 (Oryctolagus cuniculus) [mg/kg] | ED50 (Rattus norvegicus [1]) [mg/kg] | Relative activity (Rattus norvegicus [2]) | ED50 (Mus musculus [3]) [mg/kg] | Relative activity (Mus musculus [4]) | Relative activity (Mus musculus [5]) | ED50 (Mus musculus [6]) [mg/kg] | Relative activity (Rattus norvegicus [7])
25 | CN1CCCC(COC2=Nc3ccccc3/C(=C/C#N)c3ccccc32)C1 (configuration not stated) | – | – | – | 5.92 | <0.1 | 2.38 | > 46.4 | –
26 | N#C/C=C1/c2ccccc2N=C(NCCN2CCCC2)c2ccccc21 | – | – | – | > 100 | 0.96 | <0.14 | 4.96 | –
27 | CN1CCC(N(C)C2=Nc3ccccc3/C(=C/C#N)c3ccccc32)CC1 | – | – | – | ~31.6 | 0.35 | 0.45 | 13.4 | –
28 | CCN1CCN(C2=Nc3ccccc3/C(=C\C#N)c3ccccc32)CC1 | – | > 100 | <0.05 | – | – | – | – | –
29 | CN1CCN(CCNC2=Nc3ccccc3/C(=C/C#N)c3ccccc32)CC1 | – | – | – | > 100 | 0.17 | <0.14 | 27.7 | –
30 | CCN(CC)CCNC1=Nc2ccccc2/C(=C/C#N)c2ccccc21 | – | – | – | > 100 | 0.83 | <0.14 | 5.72 | –
31 | Cc1ccc2c(c1)N=C(N1CCN(C)CC1)c1ccccc1/C2=C/C#N | 0.25 | 51 | 0.1 | – | – | – | 33.6 | –
32 | CN(C)CCCOC1=Nc2ccccc2/C(=C/C#N)c2ccccc21 | – | – | – | 24 | <0.04 | 0.59 | > 100 | –
33 | CN1CCCC(CNC2=Nc3ccccc3/C(=C/C#N)c3ccccc32)C1 (configuration not stated) | – | – | – | ~46.4 | <0.04 | 0.3 | > 100 | –
34 | CN1CCC(NC2=Nc3ccccc3/C(=C/C#N)c3ccccc32)CC1 | – | – | – | ~68.1 | <0.04 | 0.21 | > 100 | –
35 | CC1CN(C)CCN1C1=Nc2ccccc2/C(=C/C#N)c2ccccc21 (configuration not stated) | – | – | – | ~21.5 | 0.22 | 0.66 | ~21.5 | –
36 | C[N+]1([O-])CCN(C2=Nc3ccccc3/C(=C\C#N)c3ccccc32)CC1 | – | – | – | 8.75 | 0.04 | 1.61 | – | –
37 | N#C/C=C1/c2ccccc2N=C(N2CCN(CCN3CCOC3=O)CC2)c2ccccc21 | – | – | – | 51 | 0.12 | 0.28 | 39.4 | –
38 | N#C/C=C1/c2ccccc2N=C(N2CC[N+]([O-])(CCO)CC2)c2ccccc21 | – | – | – | 39 | 0.46 | 0.36 | 10.3 | –
39 | N#C/C=C1/c2ccccc2N=C(NCCN2CCCCC2)c2ccccc21 | – | – | – | > 10 | – | <1.41 | – | –
40 | CCN1CCN(C2=Nc3ccccc3/C(=C/C#N)c3ccccc32)CC1 | – | – | – | > 21.5 | 1.7 | <0.66 | 2.79 | –
41 | C[N+]1([O-])CCCC(COC2=Nc3ccccc3/C(=C/C#N)c3ccccc32)C1 (configuration not stated) | – | – | – | > 100 | <0.04 | <0.14 | > 100 | –
42 | CN(C)CCNC1=Nc2ccccc2/C(=C/C#N)c2ccccc21 | – | – | – | > 100 | 0.31 | <0.14 | 15.5 | –
43 | Cc1ccc2c(c1)N=C(N1CCN(C)CC1)c1ccccc1/C2=C\C#N | 0.014 | 10 | 0.5 | ~100 | – | – | – | –
44 | CN(C)CCCNC1=Nc2ccccc2/C(=C/C#N)c2ccccc21 | – | – | – | > 46.4 | <0.1 | <0.3 | > 46.4 | –
45 | CN(C)CCOC1=Nc2ccccc2/C(=C/C#N)c2ccccc21 | – | – | – | 24.9 | 0.14 | 0.57 | 34.8 | –
46 | N#C/C=C1/c2ccccc2N=C(N2CCC(O)(c3ccccc3)CC2)c2ccccc21 | – | – | – | > 100 | <0.1 | <0.14 | > 46.4 | –
47 | CN1CCN(C2=Nc3ccccc3/C(=C\C#N)c3ccccc32)CC1 | ~1 | 32 | 0.16 | – | <0.2 | 3 | – | –
48 | CN1CCN(C2=Nc3cc(Cl)ccc3Nc3ccccc32)CC1 [CLOZAPINE] | 0.028 | 5 | 1 | – | 1 | 1 | – | 1
